Reference: ChEMBL document CHEMBL1926614, “Substituted thiazoles V. synthesis and antitumor activity of novel thiazolo[2,3-b]quinazoline and pyrido[4,3-d]thiazolo[3,2-a]pyrimidine analogues” (2012)
Activity calls are given as the source filed them. The calls are words filed in the database; no cut-off is given here.

Key:
Assay type in all cases: functional
MCF7 = test: Growth inhibition of human MCF7 cells at 10 uM after 48 hrs by coulter counting; conditions: MCF7, 48 h, read-out: GI
Outline: (§1)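 Single-dose primary screen across the full NCI 60-cell-line panel. Stocks were made in DMSO and diluted in PBS to a final DMSO below 1%. Cultures at 6 × 10⁴ cells/ml were run in duplicate wells alongside PBS/DMSO vehicle controls at 37 °C in humidified 5% CO₂. Data were expressed as percent growth of treated cells.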

UACC-62 = test: Growth inhibition of human UACC62 cells at 10 uM after 48 hrs by coulter counting
Outline: (§2)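 Single-dose screen in the NCI 60 human tumor cell line panel (nine subpanels). Compounds dissolved in DMSO and diluted in phosphate buffered saline, keeping final DMSO below 1%. Added in duplicate wells to cells at 6 × 10⁴ cells/ml. Controls held PBS and DMSO at matching dilutions. Incubated at 37 °C, humidified, 5% CO₂. Reported as percent growth of treated cells.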

BT-549 = test: Growth inhibition of human BT549 cells at 10 uM after 48 hrs by coulter counting; conditions: BT-549, 48 h, read-out: GI; outline: as §1
EKVX = test: Growth inhibition of human EKVX cells at 10 uM after 48 hrs by coulter counting; conditions: read-out: GI; outline: as §1
MDA-MB-435 = test: Growth inhibition of human MDA-MB-435 cells at 10 uM after 48 hrs by coulter counting; outline: as §1
A498 = test: Growth inhibition of human A498 cells at 10 uM after 48 hrs by coulter counting; conditions: A498, 48 h, read-out: GI; outline: as §1
T47D = test: Growth inhibition of human T47D cells at 10 uM after 48 hrs by coulter counting; conditions: read-out: GI; outline: as §2
A549 = test: Growth inhibition of human A549 cells at 10 uM after 48 hrs by coulter counting; conditions: A549, 48 h, read-out: GI; outline: as §1
[1] = Growth inhibition of human NCI-322M cells at 10 uM after 48 hrs by coulter counting; conditions: read-out: GI; outline: as §1
SNB-19 = test: Growth inhibition of human SNB19 cells at 10 uM after 48 hrs by coulter counting; conditions: SNB-19, 48 h, read-out: GI; outline: as §1
HCT-116 = test: Growth inhibition of human HCT116 cells at 10 uM after 48 hrs by coulter counting; outline: as §1
HOP-62 = test: Growth inhibition of human HOP62 cells at 10 uM after 48 hrs by coulter counting; outline: as §1
MOLT-4 = test: Growth inhibition of human MOLT4 cells at 10 uM after 48 hrs by coulter counting; outline: as §1
SNB-75 = test: Growth inhibition of human SNB75 cells at 10 uM after 48 hrs by coulter counting; conditions: SNB-75, 48 h, read-out: GI; outline: as §1
[2] = Cytotoxicity against human prostate cancer cells after 48 hrs by coulter counting; conditions: Cancer cell lines
Outline: (§3)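 NCI 60-cell-line panel covering nine tumour subpanels, tested over a 5-log dose range. Compounds were dissolved in DMSO and diluted in phosphate-buffered saline to a final DMSO below 1%. Wells held 6 × 10⁴ cells/ml and were run in duplicate. Controls contained PBS and DMSO at matching dilutions. Incubation was at 37 °C in humidified 5% CO₂. GI₅₀, TGI and LC₅₀ were reported.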

[3] = Cytotoxicity against human breast cancer cells after 48 hrs by coulter counting; conditions: Cancer cell lines; for CC50: read-out: LC50 (the source's name); outline: as §3
KM12 = test: Growth inhibition of human KM12 cells at 10 uM after 48 hrs by coulter counting; outline: as §1
TK-10 = test: Growth inhibition of human TK10 cells at 10 uM after 48 hrs by coulter counting; conditions: TK-10, 48 h, read-out: GI; outline: as §2
ACHN = test: Growth inhibition of human ACHN cells at 10 uM after 48 hrs by coulter counting; outline: as §1
HCT-15 = test: Growth inhibition of human HCT15 cells at 10 uM after 48 hrs by coulter counting; outline: as §1
SN12C = test: Growth inhibition of human SN12C cells at 10 uM after 48 hrs by coulter counting; conditions: read-out: GI; outline: as §1
OVCAR-3 = test: Growth inhibition of human OVCAR3 cells at 10 uM after 48 hrs by coulter counting; outline: as §1
SF-268 = test: Growth inhibition of human SF268 cells at 10 uM after 48 hrs by coulter counting; conditions: SF-268, 48 h, read-out: GI; outline: as §1
SK-MEL-5 = test: Growth inhibition of human SK-MEL-5 cells at 10 uM after 48 hrs by coulter counting; conditions: SK-MEL-5, 48 h, read-out: GI; outline: as §1
NCI-H460 = test: Growth inhibition of human NCI-H460 cells at 10 uM after 48 hrs by coulter counting; outline: as §1
NCI-H522 = test: Growth inhibition of human NCI-H522 cells at 10 uM after 48 hrs by coulter counting; conditions: NCI-H522, 48 h, read-out: GI; outline: as §1
SK-MEL-28 = test: Growth inhibition of human SK-MEL-28 cells at 10 uM after 48 hrs by coulter counting; conditions: SK-MEL-28, 48 h, read-out: GI; outline: as §1
NSCLC = test: Cytotoxicity against human NSCLC cells after 48 hrs by coulter counting; conditions: for CC50: read-out: LC50 (the source's name); outline: as §3
SF-295 = test: Growth inhibition of human SF295 cells at 10 uM after 48 hrs by coulter counting; conditions: SF-295, 48 h, read-out: GI; outline: as §1
UACC-257 = test: Growth inhibition of human UACC257 cells at 10 uM after 48 hrs by coulter counting; outline: as §2
DU-145 = test: Growth inhibition of human DU145 cells at 10 uM after 48 hrs by coulter counting; outline: as §1
HT-29 = test: Growth inhibition of human HT-29 cells at 10 uM after 48 hrs by coulter counting; outline: as §1
[4] = Cytotoxicity against human ovarian cancer cells after 48 hrs by coulter counting; conditions: Cancer cell lines; for CC50: read-out: LC50 (the source's name); outline: as §3
RPMI-8226 = test: Growth inhibition of human RPMI8226 cells at 10 uM after 48 hrs by coulter counting; outline: as §1
OVCAR-8 = test: Growth inhibition of human OVCAR8 cells at 10 uM after 48 hrs by coulter counting; conditions: OVCAR-8, 48 h, read-out: GI; outline: as §1
SR = test: Growth inhibition of human SR cells at 10 uM after 48 hrs by coulter counting; outline: as §2
[5] = Cytotoxicity against human renal cancer cells after 48 hrs by coulter counting; conditions: Cancer cell lines; outline: as §3
786-0 = test: Growth inhibition of human 786-0 cells at 10 uM after 48 hrs by coulter counting; conditions: 786-0, 48 h, read-out: GI; outline: as §1
U-251 = test: Growth inhibition of human U251 cells at 10 uM after 48 hrs by coulter counting; conditions: U-251, 48 h, read-out: GI; outline: as §2

CCN1CC2=C(N=C3SC=CN3C2c2ccc(OC)c(OC)c2)/C(=C/c2ccc(OC)c(OC)c2)C1 (stereo not drawn)
inhibition of growth at 10 µM (MCF7): 80.5%
inhibition of growth at 10 µM (UACC-62; UACC-62, 48 h, read-out: GI): 62.4%
inhibition of growth at 10 µM (BT-549): > 10%
inhibition of growth at 10 µM (EKVX): 27.1%
growth inhibition (GI) (MDA-MB-435): Active
inhibition of growth at 10 µM (A498): 18.4%
inhibition of growth at 10 µM (T47D): > 10%
inhibition of growth at 10 µM (A549): 61.1%
inhibition of growth at 10 µM [1]: 19.1%
inhibition of growth at 10 µM (SNB-19): 52.9%
growth inhibition (GI) (HCT-116): Active
inhibition of growth at 10 µM (HOP-62; HOP-62, 48 h, read-out: GI): 84.7%
inhibition of growth at 10 µM (MOLT-4; MOLT-4, 48 h, read-out: GI): 67.9%
inhibition of growth at 10 µM (SNB-75): 71.4%
GI50 [2]: 3.4 µM
LC50 (concentration killing 50% of cells) [2]: 68.4 µM
TGI [2]: 29.8 µM
GI50 [3]: 19.3 µM
TGI [3]: 43.9 µM
CC50 [3]: 74.7 µM
growth inhibition (GI) (KM12): Active
inhibition of growth at 10 µM (TK-10): 46.5%
inhibition of growth at 10 µM (ACHN; read-out: GI): 79.5%
inhibition of growth at 10 µM (HCT-15; HCT-15, 48 h, read-out: GI): 75.8%
inhibition of growth at 10 µM (SN12C): 83.1%
growth inhibition (GI) (OVCAR-3): Active
inhibition of growth at 10 µM (SF-268): 76%
inhibition of growth at 10 µM (SK-MEL-5): 60.9%
growth inhibition (GI) (NCI-H460): Active
inhibition of growth at 10 µM (NCI-H522): 46.1%
inhibition of growth at 10 µM (SK-MEL-28): 61.3%
GI50 (NSCLC): 3.2 µM
TGI (NSCLC): 40.1 µM
CC50 (NSCLC): 76.5 µM
inhibition of growth at 10 µM (SF-295): 82.2%
inhibition of growth at 10 µM (UACC-257; UACC-257, 48 h, read-out: GI): 63.2%
growth inhibition (GI) (DU-145): Active
growth inhibition (GI) (HT-29): Active
GI50 [4]: 3.2 µM
TGI [4]: 48.9 µM
CC50 [4]: 90.5 µM
growth inhibition (GI) (RPMI-8226): Active
inhibition of growth at 10 µM (OVCAR-8): 95.9%
growth inhibition (GI) (SR): Active
GI50 [5]: 3100 nM
LC50 (concentration giving 50% net cell kill) [5]: 52.8 µM
TGI [5]: 9.8 µM
inhibition of growth at 10 µM (786-0): > 10%
inhibition of growth at 10 µM (U-251): 90%

CCN1CC2=C(N=C3SC=C(C)N3C2c2ccc(OC)c(OC)c2)/C(=C/c2ccc(OC)c(OC)c2)C1 (stereo not drawn)
inhibition of growth at 10 µM (MCF7): 84.5%
growth inhibition (GI) (UACC-62): Active
inhibition of growth at 10 µM (BT-549): 57%
inhibition of growth at 10 µM (EKVX): 37.5%
growth inhibition (GI) (MDA-MB-435): Active
inhibition of growth at 10 µM (A498): 53.8%
inhibition of growth at 10 µM (T47D): 26.2%
inhibition of growth at 10 µM (A549): 93.2%
inhibition of growth at 10 µM [1]: 63.6%
inhibition of growth at 10 µM (SNB-19): 61%
growth inhibition (GI) (HCT-116): Active
growth inhibition (GI) (HOP-62): Active
growth inhibition (GI) (MOLT-4): Active
inhibition of growth at 10 µM (SNB-75): 68.1%
GI50 [2]: 2.8 µM
LC50 (concentration killing 50% of cells) [2]: 79.2 µM
TGI [2]: 53.4 µM
GI50 [3]: 5.7 µM
TGI [3]: 49.5 µM
CC50 [3]: 68.2 µM
growth inhibition (GI) (KM12): Active
inhibition of growth at 10 µM (TK-10): 98.8%
growth inhibition (GI) (ACHN): Active
growth inhibition (GI) (HCT-15): Active
inhibition of growth at 10 µM (SN12C): 93.7%
growth inhibition (GI) (OVCAR-3): Active
inhibition of growth at 10 µM (SF-268): 89.4%
inhibition of growth at 10 µM (SK-MEL-5): 87.2%
growth inhibition (GI) (NCI-H460): Active
inhibition of growth at 10 µM (NCI-H522): 61.7%
inhibition of growth at 10 µM (SK-MEL-28): 96.5%
GI50 (NSCLC): 3 µM
TGI (NSCLC): 44.2 µM
CC50 (NSCLC): 86.5 µM
inhibition of growth at 10 µM (SF-295): 69.2%
growth inhibition (GI) (UACC-257): Active
growth inhibition (GI) (DU-145): Active
growth inhibition (GI) (HT-29): Active
GI50 [4]: 3.8 µM
TGI [4]: 49.7 µM
CC50 [4]: > 100 µM
growth inhibition (GI) (RPMI-8226): Active
inhibition of growth at 10 µM (OVCAR-8): 96.5%
growth inhibition (GI) (SR): Active
GI50 [5]: 2500 nM
LC50 (concentration giving 50% net cell kill) [5]: 47.1 µM
TGI [5]: 8.9 µM
inhibition of growth at 10 µM (786-0): 69.9%
inhibition of growth at 10 µM (U-251): 97.9%
